Assay results as given in ChEMBL document CHEMBL4359913, “Identification and characterization of benzo[d]oxazol-2(3H)-one derivatives as the first potent and selective small-molecule inhibitors of chromodomain protein CDYL” (Eur J Med Chem, 2019).

Legend:
[1] = molecular target: T1, Chromodomain Y-like protein (Homo sapiens, UniProt Q9Y232); experiment: Binding affinity to recombinant human N-terminal GST-tagged CDYL (1 to 60 residues) expressed in Escherichia coli […] by SPR analysis
T1 sequence (Q9Y232 whole entry): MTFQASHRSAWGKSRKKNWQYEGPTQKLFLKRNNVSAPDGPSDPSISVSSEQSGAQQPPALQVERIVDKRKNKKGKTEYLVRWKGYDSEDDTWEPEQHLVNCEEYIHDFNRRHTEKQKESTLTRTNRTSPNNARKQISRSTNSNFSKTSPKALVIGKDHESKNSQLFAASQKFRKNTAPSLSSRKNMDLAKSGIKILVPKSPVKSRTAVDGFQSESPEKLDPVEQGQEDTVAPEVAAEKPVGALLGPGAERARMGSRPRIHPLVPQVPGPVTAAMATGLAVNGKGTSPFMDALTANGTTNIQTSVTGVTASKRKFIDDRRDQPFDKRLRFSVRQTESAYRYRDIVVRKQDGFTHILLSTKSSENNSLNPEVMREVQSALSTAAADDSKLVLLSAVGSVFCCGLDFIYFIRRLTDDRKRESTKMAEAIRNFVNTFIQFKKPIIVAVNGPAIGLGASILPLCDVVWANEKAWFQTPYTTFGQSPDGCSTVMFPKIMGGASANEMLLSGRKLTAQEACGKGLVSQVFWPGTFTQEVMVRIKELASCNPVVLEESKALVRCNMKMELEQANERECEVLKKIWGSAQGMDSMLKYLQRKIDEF
Summary of the method: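 GST-tagged chromodomain expressed in E. coli BL21 with 0.2 mM IPTG at 28 °C for 6 h. Purified on GSTrap, tag removed with PreScission protease. Amine-coupled to CM5 chip at pH 4.0–4.5 (5000–10000 RU). Compound run as a 1.5- or 2-fold series from 100 µM in PBSP with 5% DMSO, 25 °C, 30 µL/min, 60 s association and 60 s dissociation.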

[2] = molecular target: T2, Testis-specific chromodomain protein Y 1 (Homo sapiens, UniProt Q9Y6F8); experiment: Binding affinity to recombinant human N-terminal GST-tagged CDY1 (1 to 65 residues) expressed in Escherichia coli […] by SPR analysis
T2 sequence (Q9Y6F8 whole entry): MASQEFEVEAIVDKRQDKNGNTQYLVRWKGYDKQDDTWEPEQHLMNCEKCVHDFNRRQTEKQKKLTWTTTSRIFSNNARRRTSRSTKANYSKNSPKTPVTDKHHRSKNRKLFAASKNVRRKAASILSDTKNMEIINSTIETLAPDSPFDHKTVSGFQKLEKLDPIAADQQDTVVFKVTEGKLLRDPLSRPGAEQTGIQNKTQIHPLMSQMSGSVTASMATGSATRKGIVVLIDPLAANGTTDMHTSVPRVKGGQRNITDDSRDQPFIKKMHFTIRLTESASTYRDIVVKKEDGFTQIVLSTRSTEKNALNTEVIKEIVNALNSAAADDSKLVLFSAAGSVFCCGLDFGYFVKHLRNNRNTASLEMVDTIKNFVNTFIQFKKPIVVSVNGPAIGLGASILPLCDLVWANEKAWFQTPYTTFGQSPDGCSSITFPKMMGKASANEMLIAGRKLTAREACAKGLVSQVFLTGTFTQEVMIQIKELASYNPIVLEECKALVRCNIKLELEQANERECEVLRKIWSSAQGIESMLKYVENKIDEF
Summary of the method: (§1)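 Chromodomain expressed with N-terminal GST tag in E. coli BL21 (IPTG 0.2 mM at OD600 0.6–0.8, 28 C for 6 h), GSTrap purified, tag cleaved by PreScission protease, amine-coupled to CM5 chip at pH 4.0–4.5 (5000–10000 RU). […] Mean ± SD of at least two replicates, each in duplicate.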

[3] = molecular target: T3, Chromobox protein homolog 7 (Homo sapiens, UniProt O95931); experiment: Binding affinity to recombinant human N-terminal GST-tagged CBX7 (1 to 62 residues) expressed in Escherichia coli […] by SPR analysis; summary of the method: as §1
T3 sequence (O95931 whole entry): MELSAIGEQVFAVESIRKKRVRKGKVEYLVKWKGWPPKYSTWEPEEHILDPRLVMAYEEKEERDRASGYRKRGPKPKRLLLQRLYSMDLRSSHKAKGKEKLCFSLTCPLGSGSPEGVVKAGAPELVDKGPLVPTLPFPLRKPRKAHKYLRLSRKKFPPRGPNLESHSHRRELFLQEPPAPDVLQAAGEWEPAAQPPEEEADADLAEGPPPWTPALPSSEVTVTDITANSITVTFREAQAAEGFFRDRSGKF

SMILES: COc1ccc2oc(=O)n(CC(=O)c3ccc(OC)c(OC)c3)c2c1
- Kd [1]: 5.5 µM
- Kd [2]: 11.3 µM
- Kd [3]: 3.9 µM

SMILES: CCCN1C(=O)C(O)(CC(=O)c2cc(Br)c(Br)o2)c2cc(Cl)ccc21 (stereo not drawn)
- Kd [1]: 15.4 µM
- Kd [3]: 16 µM

SMILES: O=C(Cn1c(=O)oc2ccccc21)Nc1cccc2ccccc12
- Kd [1]: 29 µM
- Kd [2]: 0.8 µM
- Kd [3]: > 200 µM

SMILES: Nc1ccc2c(c1)sc(=O)n2CC(=O)c1c[nH]c2ccccc12
- Kd [1]: 3.5 µM
- Kd [2]: 51.1 µM
- Kd [3]: 6.5 µM

SMILES: O=C(Cn1c(=O)oc2ccc(Br)cc21)c1ccc2ccccc2c1
- Kd [1]: 5.8 µM
- Kd [2]: 14.8 µM
- Kd [3]: 9.5 µM

SMILES: CN(C)c1ccc(C(=O)Cn2c(=O)oc3ccc(F)cc32)cc1
- Kd [1]: 90.1 µM
- Kd [2]: 34.6 µM
- Kd [3]: 78.1 µM

SMILES: COc1cccc(C(=O)Cn2cnc3ccccc32)c1
- Kd [1]: 10.1 µM
- Kd [2]: 4 µM

SMILES: O=C(Cn1c(=O)oc2ccc(F)cc21)c1ccc2ccccc2c1
- Kd [1]: 20.1 µM
- Kd [2]: 210 µM
- Kd [3]: 40.2 µM

SMILES: CCCN1C(=O)C(O)(CC(=O)c2cccc3ccccc23)c2ccccc21 (stereo not drawn)
- Kd [1]: 23 µM
- Kd [2]: 21.1 µM
- Kd [3]: 20.4 µM

SMILES: O=C(Cn1c(=O)oc2ccccc21)Nc1ccc2ccccc2c1
- Kd [1]: 18.9 µM
- Kd [2]: 20.4 µM
- Kd [3]: 19.6 µM

SMILES: O=C(CN1C(=O)COc2ccccc21)c1c[nH]c2ccccc12
- Kd [1]: 59.8 µM
- Kd [2]: 109 µM
- Kd [3]: 37.1 µM

SMILES: CC(C)N1C(=O)[C@@](O)(CC(=O)c2cccc3ccccc23)c2ccccc21
- Kd [1]: 55.3 µM

SMILES: CN1C(=O)C(O)(CC(=O)c2cccc3ccccc23)c2ccccc21 (stereo not drawn)
- Kd [1]: 128 µM
- Kd [2]: 24.7 µM
- Kd [3]: 2.4 µM

SMILES: CN(C)C1CCN(C(=O)Cn2c(=O)oc3ccccc32)CC1
- Kd [1]: 9.5 µM
- Kd [2]: 33.6 µM

SMILES: CCN(CC)C1CCN(C(=O)Cn2c(=O)oc3ccc(F)cc32)CC1
- Kd [1]: 2.8 µM
- Kd [2]: 4.5 µM
- Kd [3]: 2.8 µM

SMILES: CCCC(=O)Nc1ccc(Cl)c(NC(=O)COc2ccccc2OC)c1
- Kd [1]: 14.2 µM

SMILES: COc1ccc(C(=O)Cn2c(=O)oc3ccc(F)cc32)cc1OC
- Kd [1]: 20.5 µM
- Kd [2]: 4.4 µM
- Kd [3]: 28.8 µM

SMILES: COc1cccc(C(=O)Cn2c(=O)oc3ccccc32)c1
- Kd [1]: 4.9 µM
- Kd [2]: 5.8 µM

SMILES: COc1ccccc1[C@@H]1NC(=O)c2c(sc3c2CCN(C)C3)N1
- Kd [1]: 53.2 µM

SMILES: O=C(Cn1c(=O)oc2ccccc21)N1CCC(N2CCOCC2)CC1
- Kd [1]: 25.9 µM
- Kd [2]: 21 µM
- Kd [3]: 5.6 µM

SMILES: O=C(Cn1c(=O)oc2ccc(F)cc21)c1c[nH]c2ccccc12
- Kd [1]: 5.1 µM
- Kd [2]: 23.7 µM
- Kd [3]: 9.8 µM

SMILES: C=CCN1C(=O)C(O)(CC(=O)c2ccc3ccccc3c2)c2ccccc21 (stereo not drawn)
- Kd [1]: 31.7 µM
- Kd [2]: 24.5 µM

SMILES: O=C(CN1C(=O)COc2ccccc21)c1ccc2ccccc2c1
- Kd [1]: 52.5 µM
- Kd [2]: 39.6 µM
- Kd [3]: 26.5 µM

SMILES: COc1cccc(C(=O)Cn2c(=O)oc3ccc(C#N)cc32)c1
- Kd [2]: 42.1 µM
- Kd [3]: 19.6 µM

SMILES: CCN(CC)CCOC(=O)CCc1cccc2ccccc12
- Kd [1]: 60.8 µM

SMILES: CCN(CC)C1CCN(C(=O)Cn2c(=O)oc3ccccc32)CC1
- Kd [1]: 5.8 µM
- Kd [3]: 46.6 µM

SMILES: CN(C)c1ccc(C(=O)Cn2c(=O)oc3ccccc32)cc1
- Kd [1]: 11.9 µM
- Kd [3]: 36.5 µM

SMILES: O=C(Cn1c(=O)sc2cc([N+](=O)[O-])ccc21)c1ccc2ccccc2c1
- Kd [1]: 26.8 µM
- Kd [2]: 123 µM

SMILES: N#Cc1ccc2oc(=O)n(CC(=O)c3ccc4ccccc4c3)c2c1
- Kd [1]: 101 µM
- Kd [2]: 71.5 µM

SMILES: COCCCNC(=O)Cc1c(C)c2c(O)cc(C)cc2oc1=O
- Kd [1]: 26 µM

SMILES: COc1cccc(C(=O)Cn2c(=O)oc3ccc(F)cc32)c1
- Kd [1]: 6.2 µM
- Kd [3]: 3.4 µM

SMILES: O=C(Cn1c(=O)oc2ccc([N+](=O)[O-])cc21)N1CCC(N2CCCC2)CC1
- Kd [1]: 16.8 µM
- Kd [2]: 55.8 µM

SMILES: Nc1ccc2c(c1)sc(=O)n2CC(=O)c1ccc2ccccc2c1
- Kd [1]: 4.9 µM
- Kd [3]: > 200 µM

SMILES: C[C@@H](CN1CCCC1)OC(=O)c1ccc(Cl)cc1Cl
- Kd [1]: 271 µM

SMILES: CN1CCc2c(sc3c2C(=O)N[C@@H](/C=C\c2ccccc2)N3)C1
- Kd [1]: 55.6 µM
